Experimental data as given in article PMC11325413 (ACS Omega, 2024).

How the values were obtained:
[1] = system: A-549; test: Cytotoxicity assay, lung cancer cell line; type: cell-based; details: Homo sapiens, A549, read-out: cytotoxic activity IC50 ± SEM, A-549
Method in brief: (§1)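 Cytotoxicity of test compound was measured by MTT assay in a panel of four human cancer cell lines, with IC50 derived from the viability read-out.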

[2] = system: MCF-7; test: Cytotoxicity assay, breast cancer cell line; type: cell-based; details: Homo sapiens, MCF7, read-out: cytotoxic activity IC50 ± SEM, MCF-7
Method in brief: as §1

[3] = system: Panc-1; test: Cytotoxicity assay, pancreatic cancer cell line; type: cell-based; details: Homo sapiens, PANC-1, read-out: cytotoxic activity IC50 ± SEM, Panc-1
Method in brief: as §1

[4] = system: HT-29; test: Cytotoxicity assay, colon cancer cell line; type: cell-based; details: Homo sapiens, HT-29, read-out: cytotoxic activity IC50 ± SEM, HT-29
Method in brief: as §1

[5] = system: four human cancer cell lines (A-549, MCF-7, Panc-1, HT-29); test: Cytotoxicity assay, average over the four cancer cell lines; type: cell-based; details: read-out: cytotoxic activity average IC50 (GI50)
[6] = target: EGFR (Homo sapiens, UniProt P00533); test: EGFR-TK inhibitory assay; type: biochemical
Chain of EGFR (P00533 669-1210): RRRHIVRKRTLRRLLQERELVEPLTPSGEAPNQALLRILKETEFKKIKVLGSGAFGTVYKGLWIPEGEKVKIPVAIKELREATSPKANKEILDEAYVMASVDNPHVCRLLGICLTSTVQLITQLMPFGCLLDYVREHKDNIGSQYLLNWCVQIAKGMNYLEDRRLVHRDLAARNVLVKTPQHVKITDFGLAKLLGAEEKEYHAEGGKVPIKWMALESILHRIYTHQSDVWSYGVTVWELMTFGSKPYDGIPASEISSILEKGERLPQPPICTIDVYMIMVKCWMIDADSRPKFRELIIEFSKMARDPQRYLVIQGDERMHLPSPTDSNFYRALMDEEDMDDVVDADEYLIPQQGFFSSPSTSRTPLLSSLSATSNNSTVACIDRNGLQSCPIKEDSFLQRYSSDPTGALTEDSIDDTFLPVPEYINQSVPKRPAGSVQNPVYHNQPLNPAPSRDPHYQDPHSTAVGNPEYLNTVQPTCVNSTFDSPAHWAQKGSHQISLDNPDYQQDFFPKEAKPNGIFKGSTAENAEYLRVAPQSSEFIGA

[7] = target: VEGFR-2 (Homo sapiens, UniProt P35968); test: VEGFR-2 inhibitory kinase assay; type: biochemical
Chain of VEGFR-2 (P35968 20-1356): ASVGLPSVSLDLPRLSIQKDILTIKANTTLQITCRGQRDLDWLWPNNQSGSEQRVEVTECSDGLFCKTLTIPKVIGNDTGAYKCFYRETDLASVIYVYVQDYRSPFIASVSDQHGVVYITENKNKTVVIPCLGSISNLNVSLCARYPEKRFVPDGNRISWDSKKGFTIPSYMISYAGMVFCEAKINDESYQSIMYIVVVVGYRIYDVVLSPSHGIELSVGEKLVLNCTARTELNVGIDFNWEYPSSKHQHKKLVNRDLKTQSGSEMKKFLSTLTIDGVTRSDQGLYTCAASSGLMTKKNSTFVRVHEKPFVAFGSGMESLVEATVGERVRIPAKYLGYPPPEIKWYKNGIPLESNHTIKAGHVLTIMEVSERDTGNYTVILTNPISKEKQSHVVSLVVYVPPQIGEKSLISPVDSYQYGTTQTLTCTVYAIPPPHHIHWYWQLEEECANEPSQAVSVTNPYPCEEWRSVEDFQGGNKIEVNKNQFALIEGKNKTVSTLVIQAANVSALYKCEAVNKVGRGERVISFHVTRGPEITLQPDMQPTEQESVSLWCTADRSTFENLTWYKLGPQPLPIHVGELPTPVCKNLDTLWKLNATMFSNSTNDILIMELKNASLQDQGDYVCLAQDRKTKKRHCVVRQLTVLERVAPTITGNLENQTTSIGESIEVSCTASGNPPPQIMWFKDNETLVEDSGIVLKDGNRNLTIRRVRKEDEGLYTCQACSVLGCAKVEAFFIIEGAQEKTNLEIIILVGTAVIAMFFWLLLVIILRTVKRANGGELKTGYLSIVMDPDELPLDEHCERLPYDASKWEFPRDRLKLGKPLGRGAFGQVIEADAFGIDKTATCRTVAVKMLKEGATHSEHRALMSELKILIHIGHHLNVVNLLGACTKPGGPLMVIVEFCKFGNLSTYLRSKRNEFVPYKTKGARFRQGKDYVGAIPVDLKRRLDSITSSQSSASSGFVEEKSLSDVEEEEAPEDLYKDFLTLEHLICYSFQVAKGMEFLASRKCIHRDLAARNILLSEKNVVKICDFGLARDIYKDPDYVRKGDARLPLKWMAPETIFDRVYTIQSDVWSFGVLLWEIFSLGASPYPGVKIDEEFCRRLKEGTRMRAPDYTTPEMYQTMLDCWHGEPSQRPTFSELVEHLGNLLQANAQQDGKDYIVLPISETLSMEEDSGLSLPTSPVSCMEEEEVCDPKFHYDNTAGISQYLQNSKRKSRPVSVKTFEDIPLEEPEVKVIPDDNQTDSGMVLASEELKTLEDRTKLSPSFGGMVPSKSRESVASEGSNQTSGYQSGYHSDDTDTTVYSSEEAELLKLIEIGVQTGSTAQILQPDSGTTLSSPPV

[8] = system: MCF-10A cells; test: Cell viability assay; type: cell-based, human; details: 50 μM doses
Method in brief: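 Normal human mammary gland epithelial MCF-10A cells were incubated with test compound for 4 days, and viability was read by MTT assay.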

[9] = system: p53; test: Apoptosis marker immunoassay in A-549: p53; type: cell-based, human; details: A-549 cells
Method in brief: (§2)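 Sandwich immunoassay quantifying pro-apoptotic (p53, BAX, caspase 3, caspase 6) and antiapoptotic (BCL-2, CK-18) proteins in human lung A-549 cells treated with test compound. Levels are expressed as fold change relative to untreated control cells, as mean ± SD of three independent experiments.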

[10] = system: BAX; test: Apoptosis marker immunoassay in A-549: BAX; type: cell-based, human; details: A-549 cells
Method in brief: as §2

[11] = system: caspase 3; test: Apoptosis marker immunoassay in A-549: caspase 3; type: cell-based, human; details: A-549 cells
Method in brief: as §2

[12] = system: caspase 6; test: Apoptosis marker immunoassay in A-549: caspase 6; type: cell-based, human; details: A-549 cells
Method in brief: as §2

[13] = system: CK-18; test: Apoptosis marker immunoassay in A-549: CK-18; type: cell-based, human; details: A-549 cells
Method in brief: as §2

**Q.** With `COc1cc(C2NC(=S)NC(C)=C2C(=O)OC(C)C)ccc1O` (stereo not shown) [Compound 4, Isopropyl 4-(4-Hydroxy-3-methoxyphenyl)-6-methyl-2-thioxo-1,2,3,4-tetrahydropyrimidine-5-carboxylate] as the compound, how does the IC50 [1] read?
**A.** 47 ± 4 nM

**Q.** And the IC50 [2]?
**A.** 50 ± 5 nM

**Q.** And the IC50 [3]?
**A.** 48 ± 4 nM

**Q.** And the IC50 [4]?
**A.** 49 ± 4 nM

**Q.** What about the IC50 [5] of the same compound?
**A.** 49 nM

**Q.** How did the IC50 [1] turn out when `COc1ccc(C2NC(=S)NC(C)=C2C(=O)OC(C)C)cc1OC` (stereo not shown) [Compound 5, Isopropyl 4-(3,4-Dimethoxyphenyl)-6-methyl-2-thioxo-1,2,3,4-tetrahydropyrimidine-5-carboxylate] was run?
**A.** 67 ± 6 nM

**Q.** What about the IC50 [2] of the same compound?
**A.** 71 ± 6 nM

**Q.** What about the IC50 [3] of the same compound?
**A.** 68 ± 6 nM

**Q.** What about the IC50 [4] of the same compound?
**A.** 70 ± 6 nM

**Q.** And the IC50 [5]?
**A.** 68 nM

**Q.** Which IC50 [1] does the source give for `COc1cc(C2NC(=S)NC(C)=C2C(=O)OC(C)C)cc(OC)c1OC` (stereo not shown) [Compound 6, Isopropyl 6-Methyl-2-thioxo-4-(3,4,5-trimethoxyphenyl)-1,2,3,4-tetrahydropyrimidine-5-carboxylate] here?
**A.** 42 ± 4 nM

**Q.** What about the IC50 [2] of the same compound?
**A.** 46 ± 4 nM

**Q.** What about the IC50 [3] of the same compound?
**A.** 44 ± 4 nM

**Q.** What about the IC50 [4] of the same compound?
**A.** 47 ± 4 nM

**Q.** And the IC50 [5]?
**A.** 45 nM

**Q.** What about the IC50 [6] of the same compound?
**A.** 98 ± 6 nM

**Q.** And the IC50 [7]?
**A.** 5.3 ± 0.05 nM

**Q.** Which IC50 [1] does the source give for `CC1=C(C(=O)OC(C)C)C(c2cccc(O)c2)NC(=S)N1` (stereo not shown) [Compound 7, Isopropyl 4-(3-Hydroxyphenyl)-6-methyl-2-thioxo-1,2,3,4-tetrahydropyrimidine-5-carboxylate] here?
**A.** 70 ± 7 nM

**Q.** What about the IC50 [2] of the same compound?
**A.** 74 ± 7 nM

**Q.** What about the IC50 [3] of the same compound?
**A.** 72 ± 7 nM

**Q.** What about the IC50 [4] of the same compound?
**A.** 73 ± 7 nM

**Q.** And the IC50 [5]?
**A.** 71 nM

**Q.** With `CC1=C(C(=O)OC(C)C)C(c2ccc(O)cc2)NC(=S)N1` (stereo not shown) [Compound 8, Isopropyl 4-(4-Hydroxyphenyl)-6-methyl-2-thioxo-1,2,3,4-tetrahydropyrimidine-5-carboxylate] as the compound, how does the IC50 [1] read?
**A.** 64 ± 6 nM

**Q.** What about the IC50 [2] of the same compound?
**A.** 68 ± 6 nM

**Q.** What about the IC50 [3] of the same compound?
**A.** 67 ± 6 nM

**Q.** And the IC50 [4]?
**A.** 68 ± 6 nM

**Q.** And the IC50 [5]?
**A.** 67 nM

**Q.** For `COc1cc(C2NC(=O)NC(C)=C2C(=O)OC(C)C)ccc1O` (stereo not shown) [Compound 9, Isopropyl 4-(4-Hydroxy-3-methoxyphenyl)-6-methyl-2-oxo-1,2,3,4-tetrahydropyrimidine-5-carboxylate], which IC50 [1] is on record?
**A.** 74 ± 7 nM

**Q.** And the IC50 [2]?
**A.** 79 ± 7 nM

**Q.** And the IC50 [3]?
**A.** 75 ± 7 nM

**Q.** What about the IC50 [4] of the same compound?
**A.** 77 ± 7 nM

**Q.** And the IC50 [5]?
**A.** 76 nM

**Q.** What does the source list for `COc1ccc(C2NC(=O)NC(C)=C2C(=O)OC(C)C)cc1OC` (stereo not shown) [Compound 10, Isopropyl 4-(3,4-Dimethoxyphenyl)-6-methyl-2-oxo-1,2,3,4-tetrahydropyrimidine-5-carboxylate]?
**A.** IC50 [1]: 52 ± 5 nM; IC50 [2]: 55 ± 5 nM; IC50 [3]: 52 ± 5 nM; IC50 [4]: 54 ± 5 nM; IC50 [5]: 53 nM

**Q.** With `COc1cc(C2NC(=O)NC(C)=C2C(=O)OC(C)C)cc(OC)c1OC` (stereo not shown) [Compound 11, Isopropyl 6-Methyl-2-oxo-4-(3,4,5-trimethoxyphenyl)-1,2,3,4-tetrahydropyrimidine-5-carboxylate] as the compound, how does the IC50 [1] read?
**A.** 56 ± 5 nM

**Q.** What about the IC50 [2] of the same compound?
**A.** 58 ± 5 nM

**Q.** And the IC50 [3]?
**A.** 56 ± 5 nM

**Q.** What about the IC50 [4] of the same compound?
**A.** 59 ± 5 nM

**Q.** And the IC50 [5]?
**A.** 57 nM

**Q.** `CC1=C(C(=O)OC(C)C)C(c2cccc(O)c2)NC(=O)N1` (stereo not shown) [Compound 12, Isopropyl 4-(3-Hydroxyphenyl)-6-methyl-2-oxo-1,2,3,4-tetrahydropyrimidine-5-carboxylate] was tested. Which “effect on nontumor cells MCF-10A” value [8] did it give?
**A.** no effect

**Q.** What about the IC50 [1] of the same compound?
**A.** 36 ± 3 nM

**Q.** What about the IC50 [2] of the same compound?
**A.** 38 ± 3 nM

**Q.** What about the IC50 [3] of the same compound?
**A.** 36 ± 3 nM

**Q.** What about the IC50 [4] of the same compound?
**A.** 38 ± 3 nM

**Q.** And the IC50 [5]?
**A.** 37 nM

**Q.** And the IC50 [6]?
**A.** 87 ± 5 nM

**Q.** And the IC50 [7]?
**A.** 4.2 ± 0.04 nM

**Q.** And the “p53 elevation compared to control untreated cells” value [9]?
**A.** 4.75 fold

**Q.** And the “BAX elevation compared to control untreated cells” value [10]?
**A.** 13.95 fold

**Q.** What about the “caspase 3 elevation compared to control untreated cells” value [11] of the same compound?
**A.** 8.20 fold

**Q.** And the “caspase 6 elevation compared to control untreated cells” value [12]?
**A.** 9.65 fold

**Q.** Which results are given for `CC1=C(C(=O)OC(C)C)C(c2ccc(O)cc2)NC(=O)N1` (stereo not shown) [Compound 13, Isopropyl 4-(4-Hydroxyphenyl)-6-methyl-2-oxo-1,2,3,4-tetrahydropyrimidine-5-carboxylate]?
**A.** IC50 [1]: 62 ± 6 nM; IC50 [2]: 64 ± 6 nM; IC50 [3]: 61 ± 6 nM; IC50 [4]: 64 ± 6 nM; IC50 [5]: 62 nM

**Q.** With `COc1ccc(C2NC(=O)NC(C)=C2C(=O)OC(C)C)cc1O` (stereo not shown) [Compound 14, Isopropyl 4-(3-Hydroxy-4-methoxyphenyl)-6-methyl-2-oxo-1,2,3,4-tetrahydropyrimidine-5-carboxylate] as the compound, how does the IC50 [1] read?
**A.** 40 ± 4 nM

**Q.** And the IC50 [2]?
**A.** 44 ± 4 nM

**Q.** What about the IC50 [3] of the same compound?
**A.** 42 ± 4 nM

**Q.** And the IC50 [4]?
**A.** 43 ± 4 nM

**Q.** What about the IC50 [5] of the same compound?
**A.** 41 nM

**Q.** What about the IC50 [6] of the same compound?
**A.** 92 ± 5 nM

**Q.** What about the IC50 [7] of the same compound?
**A.** 4.7 ± 0.04 nM

**Q.** And the “p53 elevation compared to control untreated cells” value [9]?
**A.** 3.10 fold

**Q.** What about the “BAX elevation compared to control untreated cells” value [10] of the same compound?
**A.** 11.50 fold

**Q.** What about the “caspase 3 elevation compared to control untreated cells” value [11] of the same compound?
**A.** 7.40 fold

**Q.** What about the “caspase 6 elevation compared to control untreated cells” value [12] of the same compound?
**A.** 8.50 fold

**Q.** What about the “CK 18 protein expression level compared to control untreated cells” value [13] of the same compound?
**A.** 0.40 folds

**Q.** For `COc1cc(C2NC(=O)NC(C)=C2C(=O)OC(C)C)ccc1OCc1ccccc1` (stereo not shown) [Compound 15, Isopropyl 4-[4-(Benzyloxy)-3-methoxyphenyl]-6-methyl-2-oxo-1,2,3,4-tetrahydropyrimidine-5-carboxylate], which “effect on nontumor cells MCF-10A” value [8] is on record?
**A.** no effect

**Q.** And the IC50 [1]?
**A.** 33 ± 3 nM

**Q.** What about the IC50 [2] of the same compound?
**A.** 36 ± 3 nM

**Q.** And the IC50 [3]?
**A.** 34 ± 3 nM

**Q.** What about the IC50 [4] of the same compound?
**A.** 36 ± 3 nM

**Q.** What about the IC50 [5] of the same compound?
**A.** 35 nM

**Q.** And the IC50 [6]?
**A.** 84 ± 5 nM

**Q.** And the IC50 [7]?
**A.** 3.5 ± 0.03 nM

**Q.** And the “p53 elevation compared to control untreated cells” value [9]?
**A.** 5.90 fold

**Q.** What about the “BAX elevation compared to control untreated cells” value [10] of the same compound?
**A.** 14.50 fold

**Q.** And the “caspase 3 elevation compared to control untreated cells” value [11]?
**A.** 8.70 fold

**Q.** What about the “caspase 6 elevation compared to control untreated cells” value [12] of the same compound?
**A.** 9.80 fold

**Q.** What about the “CK 18 protein expression level compared to control untreated cells” value [13] of the same compound?
**A.** 0.60 folds

**Q.** With `C#Cc1cccc(Nc2ncnc3cc(OCCOC)c(OCCOC)cc23)c1` [erlotinib, reference compound] as the compound, how does the IC50 [1] read?
**A.** 30 ± 3 nM

**Q.** And the IC50 [2]?
**A.** 40 ± 3 nM

**Q.** What about the IC50 [3] of the same compound?
**A.** 30 ± 3 nM

**Q.** And the IC50 [4]?
**A.** 30 ± 3 nM
